# Assay outcomes (PubChem BioAssay)
# UCH37 DUB inh: human UCH37 deubiquitinating enzyme inhibition; Q9Y5K5; purified proteasome/UCH37, Ub-AMC cleavage fluorescence; inhibition, % (test concentration not listed); 330,000 tested, 0.33% active;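 active = mean inhibition over replicate wells above about 20%, limit read from the data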
# Target sequence (Q9Y5K5 whole entry, looked up): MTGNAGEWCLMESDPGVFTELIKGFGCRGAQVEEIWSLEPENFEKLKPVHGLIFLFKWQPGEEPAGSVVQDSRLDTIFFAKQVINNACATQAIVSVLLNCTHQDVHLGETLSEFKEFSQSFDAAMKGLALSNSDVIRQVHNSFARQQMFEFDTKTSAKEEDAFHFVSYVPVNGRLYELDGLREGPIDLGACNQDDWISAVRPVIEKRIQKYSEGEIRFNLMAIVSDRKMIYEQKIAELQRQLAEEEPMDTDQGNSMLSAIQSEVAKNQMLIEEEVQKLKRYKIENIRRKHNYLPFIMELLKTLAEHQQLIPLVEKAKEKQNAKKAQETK
#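 System: Proteasome-associated human UCH37 deubiquitinase; Input: 0.15 nM proteasome in added enzyme buffer; Also added: Ub-AMC substrate from 1 µM stock; Incubation: 30 min compound-proteasome preincubation then 25 min substrate reaction, room temperature; Detection: fluorescence, ex 355 nm, em 460 nm; Read-out: % inhibition of Ub-AMC cleavage fluorescence; Benchmarks: no-proteasome and no-compound wells.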
# Calb FLC: C. albicans growth modulation with fluconazole | 300,000 tested, 0.57% active | C. albicans CaCi-2 + fluconazole, Alamar Blue growth, 48 h | growth inhibition, % (test concentration not listed) | AID 1979;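 active = growth inhibition above about 58% in most replicates, limit read from the data, passing the limit was not always enough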;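 also: all wells also contain fluconazole at 8 µg/ml as a sub-toxic cotreatment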
# ALR H2O2 inh: human ALR oxidase inhibition via reduced H2O2; P55789; purified ALR, DTT oxidation, H2O2 HRP-luminol luminescence; inhibition, % (concentration not given with the values); 290,000 tested, 3.8% active; AID 485317;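 active = mean replicate inhibition above about 79%, with every replicate also reaching it, limit read from the data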
# Target sequence (P55789 whole entry, looked up): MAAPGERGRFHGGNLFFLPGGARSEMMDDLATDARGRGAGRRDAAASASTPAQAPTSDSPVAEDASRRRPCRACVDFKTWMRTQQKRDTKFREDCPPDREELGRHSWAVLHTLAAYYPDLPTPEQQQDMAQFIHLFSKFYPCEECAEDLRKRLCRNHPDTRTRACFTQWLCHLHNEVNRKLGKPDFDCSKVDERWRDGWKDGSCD
# NLRP3 yeast inh: NALP3 inhibition in yeast; 330,000 tested, 0.39% active; AID 2825; Yeast reconstituted NLRP3/ASC/caspase-1, beta-gal luminescence, 24 h; inhibition, % at 10 µM;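 active = inhibition of 50% or more; inactive = inhibition below 50%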
# NALP1 yeast inh: NALP1 inhibition. S. cerevisiae NALP1/ASC/caspase-1 growth, X-gal OD620, 72 h. inhibition, % at 10 µM. 280,000 tested, 0.61% active; in the data active = inhibition mostly above about 24%, no sharp cut-off; inactive = mostly below about 32%
# ATG4B inhibitor: inhibitors of human ATG4B cysteine protease | Q9Y4P1 | ATG4B cleavage of LC3-PLA2, NBD-HPC fluorescence, 1 h | inhibition, % at 8.33 µM | 340,000 tested, 0.51% active | AID 504462; in the data active = inhibition above about 40%
# Hits are given with their value; i = inactive; nt = no result shown; ! = not active in a repeat. An excerpt weighted towards active compounds, which were near 4.8% of everything screened.
SMILES,UCH37 DUB inh,Calb FLC,ALR H2O2 inh,NLRP3 yeast inh,NALP1 yeast inh,ATG4B inhibitor
C[C@H]1CN(C2CCCCC2)C(=O)[C@@H]1CC(=O)NCc1ccccc1,i,i,i,i,i,i
COc1ccc(-c2cn(Cc3cccc(OC)c3)nn2)cc1,i,i,i,i,i,i
Cc1nc2sc(-c3ccccc3)cc2c(=O)n1N=CN(C)C,i,nt,nt,nt,nt,nt
COc1cc(CNC2CCCC2)cc(Cl)c1OCc1ccc(F)cc1,i,i,i,i,i,i
COCCNC(=O)COc1ccc(Nc2ccccc2)cc1,i,i,99,i,i,i
COc1ccc(C=Nn2c(SC)nnc(C(C)(C)C)c2=O)cc1OC,i,nt,nt,nt,nt,nt
CCN(Cc1ccccc1)c1ccc(/C=N/N2CCOCC2)cc1,nt,nt,98,i,i,i
COc1ccc2nc(NC(=O)Nc3ccccc3OC)sc2c1,i,i,i,i,i,i
CC1CCN(Cc2c(C(=O)NN=Cc3cccc(C(F)(F)F)c3)nnn2-c2nonc2N)CC1,i,nt,nt,nt,nt,nt
COc1ccc(/C=N/NC(=O)c2[nH]c3ccc(C)cc3c2-c2ccccc2)c(C(=O)O)c1OC,nt,i,99,nt,i,i
COc1cc(C(=O)NN=Cc2coc3ccccc3c2=O)cc(OC)c1OC,i,nt,nt,nt,nt,nt
COc1cc(-n2c(-c3ccccc3)n[nH]c2=S)c(OC)cc1Cl,i,i,79,i,i,i
O=c1nc(-c2ccccc2)c(-c2ccccc2)n[nH]1,i,i,i,nt,i,i
CN1C(=O)CC(C(=O)O)SC1=Nc1cc(Cl)cc(Cl)c1 (centres undefined),i,i,i,i,i,i
COc1ccc(C=NNC(=O)c2ccncc2)c(OC)c1,i,nt,nt,nt,nt,nt
Clc1ccccc1CN1CCN(N=Cc2ccncc2)CC1,i,nt,nt,nt,nt,nt
COc1ccc(CSC2=NCCN2)cc1Br,i,i,99,i,i,i
CN(CC(=O)NCCN1CCN(c2ccccc2)CC1)S(=O)(=O)c1ccc2c(c1)CCC(=O)N2,i,i,98.0,i,i,i
O=C(CC(=O)NC1CCCCC1)NN=Cc1cccc2ccccc12,i,nt,nt,nt,nt,nt
Cc1ccccc1NC(=S)c1nc2ccccc2[nH]1,i,i,i,nt,i,i
Cc1cccc(OCC(=O)NNc2c3ccccc3nc3ccccc23)c1,i,i,99,i,i,i
CCOC(=O)c1cc([N+](=O)[O-])c([N+](=O)[O-])cc1NC(C)=O,i,106.4,i,nt,i,i
Cn1c(/N=C/c2c(O)ccc3ccccc23)nc2ccccc21,nt,i,91,nt,i,i
O=C1N/C(=N\S(=O)(=O)Cc2ccccc2)S/C1=C/c1cc([N+](=O)[O-])ccc1O,i,i,96.7,i,i,i
COc1cc(C=NN=C2SC(CC(=O)O)C(=O)N2c2ccc(O)cc2)ccc1O (centres undefined),i,nt,nt,nt,nt,nt
SMILES,UCH37 DUB inh,Calb FLC,ALR H2O2 inh,NLRP3 yeast inh,NALP1 yeast inh,ATG4B inhibitor
COc1ccc(Cc2nnc(NN=Cc3ccc(Br)cc3)[nH]c2=O)cc1OC,i,nt,nt,nt,nt,nt
NS(=O)(=O)c1ccc(Oc2ccc(S(N)(=O)=O)cc2)cc1,i,i,i,i,i,i
Cc1ccc(C(=O)NC(=S)Nc2ccc3[nH]c(=O)[nH]c3c2)cc1,i,i,i,i,i,i
COC(=O)/C(=C/c1ccco1)NC(=O)c1ccccc1,i,i,nt,i,i,i
CN1CC(=O)N(CC(=O)Nc2ccc(N(C)C)cc2)c2ccccc2C1=O,i,i,98.9,i,i,i
O=C(NNC(=S)NC(=O)c1ccccc1)c1cccnc1,i,i,98.3,i,i,i
CCN(CC)c1ccc(/C=C2\CCC(/C=N/NC(=O)c3ccc(=O)n(C)c3)=C2N2CCOCC2)cc1,nt,i,100,i,i,i
Cc1ccc(-n2nc3c(c2NC(=O)c2c(-c4ccccc4Cl)noc2C)CSC3)cc1,i,i,i,i,i,42.6
O=C(Sc1ccc(Cl)cc1)c1ccccn1,i,i,98,i,nt,i
C/C(=N\Nc1ccc(Cl)cc1)c1c(O)cc(C)oc1=O,nt,124.7,98.6,i,i,i
COc1ccc2nc(Nc3ccc4c(c3)OCO4)sc2c1,i,i,nt,i,nt,i
CCOC(=O)c1ccccc1OCc1cc(/C=N/n2cnnc2)ccc1OC,nt,102.2,i,i,i,i
O=C(CCCn1c(=O)[nH]c2ccsc2c1=O)NCc1cccs1,i,i,i,i,21,i
CC(=O)Oc1cc(O)c2c(c1)OC(c1ccc(OC(C)=O)c(OC(C)=O)c1)C(OC(C)=O)C2=O (centres undefined),i,i,89,i,i,i
CC(C)Cn1c(-c2csc(C(C)C)c2)n[nH]c1=S,i,i,94,i,i,i
Cc1ccc(SCc2c(C(=O)NN=Cc3ccc4c(c3)OCO4)nnn2-c2nonc2N)cc1,i,nt,nt,nt,nt,nt
CC(=O)N/C(=N/c1nc(C)cc(C)n1)Nc1ccc(Cl)cc1Cl,i,nt,nt,nt,nt,nt
C=CCNC(=S)/C(=C(\[O-])c1ccc(Cl)cc1)[n+]1ccccc1,i,i,97.9,i,i,i
COc1ccc(CCC(=O)NN=Cc2ccc3c(c2)OCO3)cc1,i,nt,nt,nt,nt,nt
O=C(Nc1cccc(C(F)(F)F)c1)C(Sc1cccc[n+]1[O-])c1ccccc1 (centres undefined),i,i,78,i,i,i
O=C(CNC(=S)NC(=O)c1ccccc1)c1ccccc1,i,i,78.6,i,i,i
CN(N=Cc1ccc(O)cc1O)c1nc(-c2ccccc2)cc(-c2ccccc2)n1,i,nt,nt,nt,nt,nt
O=C(COc1cccc2cccnc12)N/N=C/c1ccc(O)cc1,nt,i,99,i,i,i
CC(=NNC(=S)NCc1ccccc1)c1ccc(Br)cc1,i,nt,nt,nt,nt,nt
CCc1c(C)sc(NC(=O)c2ccco2)c1C(=O)N1CCCCC1,i,i,80.7,i,i,i
SMILES,UCH37 DUB inh,Calb FLC,ALR H2O2 inh,NLRP3 yeast inh,NALP1 yeast inh,ATG4B inhibitor
COc1cc(C=NNC(=O)C(C)n2nnc3ccccc32)ccc1O (centres undefined),i,nt,nt,nt,nt,nt
CC(=NNC(=O)c1nnn(-c2nonc2N)c1CN(C)c1ccccc1)c1ccc(O)cc1,i,nt,nt,nt,nt,nt
CCC(=NNS(=O)(=O)c1ccc(Cl)cc1)c1ccc(O)cc1,i,nt,nt,nt,nt,nt
Cc1ccc[n+](/C(=C\C(=C=[N-])C#N)C(=O)c2ccc(Cl)cc2)c1,21,i,i,i,i,i
COc1ccc2nc(C)cc(SCC(=O)NN=Cc3ccc(O)c(O)c3)c2c1,i,nt,nt,nt,nt,nt
CN=C1SC(CC(=O)Nc2c(C)cccc2C)C(=O)N1N=Cc1cccs1 (centres undefined),i,nt,nt,nt,nt,nt
COc1ccccc1CNCc1cc(Br)ccc1OC,i,i,i,i,i,i
CCc1ccccc1Nc1nc2ccccc2n1C,i,i,98,i,i,i
COCCN=C1Sc2nc3cc(C)c(C)cc3cc2CN1Cc1cccs1,i,i,i,i,nt,i
Cc1ccc(C=NNC(=O)/C(=C\Nc2nccc(C)n2)NC(=O)c2ccccc2)cc1,i,nt,nt,nt,nt,nt
COCCNC(=O)c1cc2c(s1)-c1ccc(Cl)cc1SC2,i,i,i,i,i,i
